Yeast growth tox: yeast growth toxicity, wild-type and mutant, primary screen, cytotoxicity control for eIF2B function restoration project, wild-type and eIF2Bepsilon R284H mutant, A595; 30,000 tested, 0.3% active; AID 685, 2007; growth inhibition, % at 25 µM (by protocol); S. cerevisiae wild-type growth, A595 turbidity, 16 h;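 active = mutant and wild-type yeast strains alike exhibit over 30% growth inhibition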
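System: S. cerevisiae wild-type or eIF2Bepsilon-R284H mutant strain; times: 16 h growth with compound, 30 °C; signal: absorbance at 595 nm (turbidity); measure: growth inhibition (%) versus cell controls and blanks; compound: 25 µM single dose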
Yeast eIF2B: GCN4-lacZ reporter reduction in eIF2B-epsilon mutant yeast, primary screen, S. cerevisiae, eIF2B-epsilon R284H, Beta-Glo luminescence; inhibition, % at 25 µM (by protocol); 27,000 tested, 0.91% active;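 active = mutant luminescence inhibited past about 50% while wild type luminescence and mutant growth stay under set limits, limit read from the data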
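Material – yeast eIF2B-epsilon R284H mutant carrying GCN4–beta-galactosidase fusion · Medium – YPD yeast growth medium · Compound – one concentration, 25 µM, 0.25% DMSO · Times – 16 h at 30 °C exposure · Signal – Beta-Glo luminescence plus absorbance at 595 nm · Read-out – % inhibition of reporter signal and growth versus controls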
Numbers stand for hits. An excerpt weighted towards active compounds, which were near 1% of everything screened.

`CC(=O)Nc1ccc(NC(=O)Oc2ccccc2)cc1` gave Yeast growth tox inactive and Yeast eIF2B inactive.
COc1ccc2c(c1)CCc1c(C(=O)NCc3cccnc3)noc1-2 was read as Yeast growth tox inactive and Yeast eIF2B 60.
CC(C)Cn1cnc2c(c1=O)c1nc3ccccc3nc1n2Cc1ccc2c(c1)OCO2 was read as Yeast growth tox inactive and Yeast eIF2B inactive.
For CCOC(=O)N1CCN(C(=O)c2nn(-c3cc(OC)cc(OC)c3)c(=O)c3ccccc23)CC1 the results were Yeast growth tox inactive and Yeast eIF2B 57.2.
CNC(=O)Cn1nc(-c2ccc(C)c(S(=O)(=O)N(C)C)c2)c2ccccc2c1=O was read as Yeast growth tox inactive and Yeast eIF2B 62.
For COc1ccc(C(=O)Nc2nnc(-c3ccccc3)o2)cc1OC the results were Yeast growth tox inactive and Yeast eIF2B inactive.
Screening Cc1nn(Cc2ccc(C(=O)Nc3ccc(Br)c4cccnc34)o2)c(C)c1Br returned Yeast growth tox inactive and Yeast eIF2B inactive.
